Experimental data from ChEMBL document CHEMBL4350976, “Sequence modification of heptapeptide selected by phage display as homing device for HT-29 colon cancer cells to improve the anti-tumour activity of drug delivery systems” (Eur J Med Chem, 2019).

Assays:
OVCAR-3 = test: Cytostatic activity against human OVCAR3 cells preincubated for 24 hrs under serum free condition followed by compound washout and further incubation for 48 hrs in presence of serum by MTT assay; type: functional, cell-based
In short: (§1)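 Cells were grown at 37 °C in 5% CO2 in medium with 10% heat-inactivated FBS (20% for OVCAR-3) plus penicillin/streptomycin. The medium was RPMI-1640 for most lines, DMEM for U-87 MG and MRC-5, and IMDM for PE/CA-PJ lines. Seeding was 3×10^3–10×10^3 cells per well. Cells had 24 h compound exposure, a wash, and 48 h further culture. Read-out was MTT, normalized to untreated cells and fitted by nonlinear regression for IC50.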

B16 = test: Cytostatic activity against mouse B16 cells preincubated for 24 hrs under serum free condition followed by compound washout and further incubation for 48 hrs in presence of serum by MTT assay; type: functional, cell-based; in short: as §1
A549 = test: Cytostatic activity against human A549 cells preincubated for 24 hrs under serum free condition followed by compound washout and further incubation for 48 hrs in presence of serum by MTT assay; type: functional, cell-based; in short: as §1
A2058 = test: Cytostatic activity against human A2058 cells preincubated for 24 hrs under serum free condition followed by compound washout and further incubation for 48 hrs in presence of serum by MTT assay; type: functional, cell-based; in short: as §1
DU-145 = test: Cytostatic activity against human DU145 cells preincubated for 24 hrs under serum free condition followed by compound washout and further incubation for 48 hrs in presence of serum by MTT assay; type: functional, cell-based; in short: as §1
HCT-116 = test: Cytostatic activity against human HCT116 cells preincubated for 24 hrs under serum free condition followed by compound washout and further incubation for 48 hrs in presence of serum by MTT assay; type: functional, cell-based; in short: as §1
[1] = Toxicity in SCID mouse xenografted with human HT-29 cells assessed as animal death at 1 mg/kg, ip administered once a week (on days 13 and 20) starting from 13 days post inoculation measured upto 23 days post inoculation; type: organism-based; conditions: in vivo
[2] = Cytostatic activity against human PE/CA-PJ15 cells preincubated for 24 hrs under serum free condition followed by compound washout and further incubation for 48 hrs in presence of serum by MTT assay; type: functional, cell-based; in short: as §1
HT-29 [3] = test: Antitumor activity against human HT-29 cells xenografted in SCID mouse assessed as tumor growth inhibition by measuring decrease in tumor growth at 1 mg/kg, ip administered once per week for 2 times starting from 13 days post inoculation measured at day 23 post inoculation; conditions: HT-29, ip
NCI-H1975 = test: Cytostatic activity against human NCI-H1975 cells preincubated for 24 hrs under serum free condition followed by compound washout and further incubation for 48 hrs in presence of serum by MTT assay; type: functional, cell-based; in short: as §1
WiDr = test: Cytostatic activity against human WiDr cells preincubated for 24 hrs under serum free condition followed by compound washout and further incubation for 48 hrs in presence of serum by MTT assay; type: functional, cell-based; in short: as §1
MRC5 = test: Cytostatic activity against human MRC5 cells preincubated for 24 hrs under serum free condition followed by compound washout and further incubation for 48 hrs in presence of serum by MTT assay; type: ADME, cell-based; in short: as §1
PC-3 = test: Cytostatic activity against human PC3 cells preincubated for 24 hrs under serum free condition followed by compound washout and further incubation for 48 hrs in presence of serum by MTT assay; type: functional, cell-based; in short: as §1
[4] = Toxicity in SCID mouse xenografted with human HT-29 cells assessed as body weight loss at 1 mg/kg, ip administered once a week (on day 13 and 20) starting from 13 days post inoculation measured upto 23 days post inoculation; type: organism-based; conditions: in vivo
[5] = Cytostatic activity against human WM983B cells preincubated for 24 hrs under serum free condition followed by compound washout and further incubation for 48 hrs in presence of serum by MTT assay; type: functional, cell-based; in short: as §1
NCI-H1650 = test: Cytostatic activity against human NCI-H1650 cells preincubated for 24 hrs under serum free condition followed by compound washout and further incubation for 48 hrs in presence of serum by MTT assay; type: functional, cell-based; in short: as §1
MCF7 = test: Cytostatic activity against human MCF7 cells preincubated for 24 hrs under serum free condition followed by compound washout and further incubation for 48 hrs in presence of serum by MTT assay; type: functional, cell-based; in short: as §1
MDA-MB-231 = test: Cytostatic activity against human MDA-MB-231 cells preincubated for 24 hrs under serum free condition followed by compound washout and further incubation for 48 hrs in presence of serum by MTT assay; type: functional, cell-based; in short: as §1
[6] = Cytostatic activity against human PECAPJ41 cells preincubated for 24 hrs under serum free condition followed by compound washout and further incubation for 48 hrs in presence of serum by MTT assay; type: functional, cell-based; in short: as §1
CT26.WT = test: Cytostatic activity against mouse CT26.WT cells preincubated for 24 hrs under serum free condition followed by compound washout and further incubation for 48 hrs in presence of serum by MTT assay; type: functional, cell-based; in short: as §1
HepG2 = test: Cytostatic activity against human HepG2 cells preincubated for 24 hrs under serum free condition followed by compound washout and further incubation for 48 hrs in presence of serum by MTT assay; type: functional, cell-based; in short: as §1
HT-29 [7] = test: Cytostatic activity against human HT-29 cells preincubated for 24 hrs under serum free condition followed by compound washout and further incubation for 48 hrs in presence of serum by MTT assay; type: functional, cell-based
In short: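 HT-29 cells were exposed to the compound for 24 h, washed, and kept a further 48 h. Viability was read by MTT. Absorbances were normalized to untreated controls and fitted by nonlinear regression to dose-response curves to give IC50.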

[8] = Drug uptake in nucleus of human HT-29 cells assessed as increase in fluorescence at 50 uM after 90 mins by fluorescence based confocal microscopic analysis; type: ADME, subcellular; conditions: ht-29, 1.5 h
In short: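 HT-29 cells were incubated with 50 µM compound in RPMI for 90 min. Imaging was by confocal microscopy, with Dau detected at 550–600 nm emission.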

HT-29 [9] = test: Antitumor activity against human HT-29 cells xenografted in SCID mouse assessed as tumor growth inhibition by measuring decrease in tumor weight at 1 mg/kg, ip administered once a week (on day 13 and 20) starting from 13 days post inoculation measured at day 23 post inoculation relative to control; type: functional; conditions: HT-29, ip
U-87 MG = test: Cytostatic activity against human U87 cells preincubated for 24 hrs under serum free condition followed by compound washout and further incubation for 48 hrs in presence of serum by MTT assay; type: functional, cell-based, U-87MG ATCC; in short: as §1
HT-29 [10] = test: Antitumor activity against human HT-29 cells xenografted in SCID mouse assessed as decrease in number of Ki-67 positive cells measured as proliferation index at 1 mg/kg, ip administered once a week (on days 13 and 20) starting from 13 days post inoculation measured at day 23 post inoculation by KI-67-staining based light microscopic analysis (reference value: 100%); type: functional; set-up: scale not given: the % may be the effect or the level left
In short: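 Tumours from the SCID HT-29 orthotopic study were formalin-fixed and paraffin-embedded, cut at 2 µm, and given citrate pH 6 retrieval at 98 °C for 40 min. They were stained with anti-human Ki-67 (1:40, 1 h RT), then a biotinylated link, HRP polymer and AEC. Ki-67+ cells were counted in 5 fields per tumour at 40× magnification. The proliferation index is the % positive cells.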

PANC-1 = test: Cytostatic activity against human PANC1 cells preincubated for 24 hrs under serum free condition followed by compound washout and further incubation for 48 hrs in presence of serum by MTT assay; type: functional, cell-based; in short: as §1
[11] = Cytostatic activity against human M24 cells preincubated for 24 hrs under serum free condition followed by compound washout and further incubation for 48 hrs in presence of serum by MTT assay; type: functional, cell-based; in short: as §1
4T1 = test: Cytostatic activity against mouse 4T1 cells preincubated for 24 hrs under serum free condition followed by compound washout and further incubation for 48 hrs in presence of serum by MTT assay; type: functional, cell-based; in short: as §1

SMILES: COc1cccc2c1C(=O)c1c(O)c3c(c(O)c1C2=O)C[C@@](O)(C(C)=O)C[C@@H]3O[C@H]1C[C@H](N)[C@H](O)[C@H](C)O1 [DAUNORUBICIN]
- IC50 (OVCAR-3): 473 nM
- IC50 (B16): 8.9 nM
- IC50 (A549): 68.2 nM
- IC50 (A2058): 33.3 nM
- IC50 (DU-145): 24.5 nM
- IC50 (HCT-116): 127 nM
- Activity [1]: Toxic
- IC50 [2]: 26.7 nM
- inhibition in vivo at 1 mg/kg (HT-29 [3]): 30%
- IC50 (NCI-H1975): 13.3 nM
- IC50 (WiDr): 240 nM
- IC50 (MRC5): 255 nM
- IC50 (PC-3): 26 nM
- Activity [4]: Toxic
- IC50 [5]: 44.3 nM
- IC50 (NCI-H1650): 47.5 nM
- IC50 (MCF7): 286 nM
- IC50 (MDA-MB-231): 52.9 nM
- IC50 [6]: 25.8 nM
- IC50 (CT26.WT): 126 nM
- IC50 (HepG2): 21.3 nM
- IC50 (HT-29 [7]): 203 nM
- Drug uptake [8]: Active
- inhibition in vivo at 1 mg/kg (HT-29 [9]): 84%
- IC50 (U-87 MG): 27.9 nM
- Activity (HT-29 [10]): 94%
- IC50 (PANC-1): 467 nM
- IC50 [11]: 93.6 nM
- IC50 (4T1): 40.8 nM
